In ChEMBL document CHEMBL1250476, “Synthesis and antifungal evaluation of novel triazole derivatives as inhibitors of cytochrome P450 14alpha-demethylase” (2010):
Values after ≈ are worked out from the molar mass of the structure shown.

How the values were obtained:
Type in all cases: functional
Candida tropicalis = assay: Antifungal activity against Candida tropicalis by micro-broth dilution method
Method in brief: (§1)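 MIC80 by broth microdilution in 96-well format following NCCLS. Compounds were dissolved in DMSO, serially diluted in growth medium, inoculated and incubated at 35 °C. The endpoint was the first well with about 80% growth reduction versus the drug-free well. Values are means of three replicate tests.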

Kluyveromyces marxianus = assay: Antifungal activity against Candida kefyr by micro-broth dilution method; method in brief: as §1
Candida albicans [1] = assay: Antifungal activity against Candida albicans SC5314 after 24 hrs by micro-broth dilution method; details: SC5314, 24 h
Method in brief: (§2)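 Broth microdilution per NCCLS on Candida albicans. Compounds were dissolved in DMSO, serially diluted in growth medium, inoculated and incubated at 35 °C. Growth was read at 24 h, and MIC80 was taken as the first well with about 80% growth reduction relative to the drug-free control. Values are the mean of three replicates.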

Candida parapsilosis = assay: Antifungal activity against Candida parapsilosis by micro-broth dilution method; details: Lodderomyces parapsilosis; method in brief: as §1
Trichophyton rubrum = assay: Antifungal activity against Trichophyton rubrum by micro-broth dilution method; method in brief: as §1
Cryptococcus neoformans = assay: Antifungal activity against Cryptococcus neoformans after 72 hrs by micro-broth dilution method
Method in brief: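 Cryptococcus neoformans tested by NCCLS micro-broth dilution. Compounds were dissolved in DMSO, serially diluted in medium, inoculated and incubated at 35 °C. MIC80 was read at 72 h as the first well showing approximately 80% growth reduction compared with the drug-free well. Values are the mean of three replicate tests.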

Aspergillus fumigatus = assay: Antifungal activity against Aspergillus fumigatus by micro-broth dilution method; method in brief: as §1
Candida albicans [2] = assay: Antifungal activity against Candida albicans Y0109 after 24 hrs by micro-broth dilution method; details: Y0109, 24 h; method in brief: as §2

CCCCCCCCCCCCCCCCn1cc(CN(CC(O)(Cn2cncn2)c2ccc(F)cc2F)C(C)C)nn1 (stereo not drawn)
MIC (Candida tropicalis): < 0.125 µg/mL
MIC (Kluyveromyces marxianus): 0.25 µg/mL (≈ 0.415 µM)
MIC (Candida albicans [1]): < 0.125 µg/mL
MIC (Candida parapsilosis): 0.5 µg/mL (≈ 0.831 µM)
MIC (Trichophyton rubrum): 0.25 µg/mL (≈ 0.415 µM)
MIC (Cryptococcus neoformans): 2 µg/mL (≈ 3.32 µM)
MIC (Aspergillus fumigatus): > 64 µg/mL
MIC (Candida albicans [2]): 0.0625 µg/mL (≈ 0.104 µM)

CC(C)N(Cc1cn(Cc2ccccc2[N+](=O)[O-])nn1)CC(O)(Cn1cncn1)c1ccc(F)cc1F (stereo not drawn)
MIC (Candida tropicalis): 2 µg/mL (≈ 3.9 µM)
MIC (Kluyveromyces marxianus): 0.0625 µg/mL (≈ 0.122 µM)
MIC (Candida albicans [1]): < 0.125 µg/mL
MIC (Candida parapsilosis): 8 µg/mL (≈ 15.6 µM)
MIC (Trichophyton rubrum): 1 µg/mL (≈ 1.95 µM)
MIC (Cryptococcus neoformans): 32 µg/mL (≈ 62.4 µM)
MIC (Aspergillus fumigatus): > 64 µg/mL
MIC (Candida albicans [2]): 0.0625 µg/mL (≈ 0.122 µM)

CC(C)N(Cc1cn(Cc2cccc([N+](=O)[O-])c2)nn1)CC(O)(Cn1cncn1)c1ccc(F)cc1F (stereo not drawn)
MIC (Candida tropicalis): 4 µg/mL (≈ 7.8 µM)
MIC (Kluyveromyces marxianus): 0.25 µg/mL (≈ 0.488 µM)
MIC (Candida albicans [1]): < 0.125 µg/mL
MIC (Candida parapsilosis): 2 µg/mL (≈ 3.9 µM)
MIC (Trichophyton rubrum): 1 µg/mL (≈ 1.95 µM)
MIC (Cryptococcus neoformans): 32 µg/mL (≈ 62.4 µM)
MIC (Aspergillus fumigatus): > 64 µg/mL
MIC (Candida albicans [2]): 0.0625 µg/mL (≈ 0.122 µM)

CC(C)N(Cc1cn(Cc2ccc([N+](=O)[O-])cc2)nn1)CC(O)(Cn1cncn1)c1ccc(F)cc1F (stereo not drawn)
MIC (Candida tropicalis): 1 µg/mL (≈ 1.95 µM)
MIC (Kluyveromyces marxianus): 0.25 µg/mL (≈ 0.488 µM)
MIC (Candida albicans [1]): < 0.125 µg/mL
MIC (Candida parapsilosis): 4 µg/mL (≈ 7.8 µM)
MIC (Trichophyton rubrum): 2 µg/mL (≈ 3.9 µM)
MIC (Cryptococcus neoformans): 16 µg/mL (≈ 31.2 µM)
MIC (Aspergillus fumigatus): > 64 µg/mL
MIC (Candida albicans [2]): 0.0039 µg/mL (≈ 0.00761 µM)

CC(C)N(Cc1cn(Cc2ccccc2C#N)nn1)CC(O)(Cn1cncn1)c1ccc(F)cc1F (stereo not drawn)
MIC (Candida tropicalis): 1 µg/mL (≈ 2.03 µM)
MIC (Kluyveromyces marxianus): 1 µg/mL (≈ 2.03 µM)
MIC (Candida albicans [1]): 0.25 µg/mL (≈ 0.508 µM)
MIC (Candida parapsilosis): 8 µg/mL (≈ 16.2 µM)
MIC (Trichophyton rubrum): 2 µg/mL (≈ 4.06 µM)
MIC (Cryptococcus neoformans): 64 µg/mL (≈ 130 µM)
MIC (Aspergillus fumigatus): > 64 µg/mL
MIC (Candida albicans [2]): 0.0156 µg/mL (≈ 0.0317 µM)

CC(C)N(Cc1cn(Cc2cccc(C#N)c2)nn1)CC(O)(Cn1cncn1)c1ccc(F)cc1F (stereo not drawn)
MIC (Candida tropicalis): 16 µg/mL (≈ 32.5 µM)
MIC (Kluyveromyces marxianus): 0.25 µg/mL (≈ 0.508 µM)
MIC (Candida albicans [1]): < 0.125 µg/mL
MIC (Candida parapsilosis): 16 µg/mL (≈ 32.5 µM)
MIC (Trichophyton rubrum): 16 µg/mL (≈ 32.5 µM)
MIC (Cryptococcus neoformans): 64 µg/mL (≈ 130 µM)
MIC (Aspergillus fumigatus): > 64 µg/mL
MIC (Candida albicans [2]): 0.0625 µg/mL (≈ 0.127 µM)

CC(C)N(Cc1cn(Cc2ccc(C#N)cc2)nn1)CC(O)(Cn1cncn1)c1ccc(F)cc1F (stereo not drawn)
MIC (Candida tropicalis): < 0.125 µg/mL
MIC (Kluyveromyces marxianus): 0.25 µg/mL (≈ 0.508 µM)
MIC (Candida albicans [1]): 1 µg/mL (≈ 2.03 µM)
MIC (Candida parapsilosis): 0.5 µg/mL (≈ 1.02 µM)
MIC (Trichophyton rubrum): < 0.125 µg/mL
MIC (Cryptococcus neoformans): 16 µg/mL (≈ 32.5 µM)
MIC (Aspergillus fumigatus): > 64 µg/mL
MIC (Candida albicans [2]): 0.0156 µg/mL (≈ 0.0317 µM)

CC(C)N(Cc1cn(Cc2ccccc2)nn1)CC(O)(Cn1cncn1)c1ccc(F)cc1F (stereo not drawn)
MIC (Candida tropicalis): < 0.125 µg/mL
MIC (Kluyveromyces marxianus): 0.0625 µg/mL (≈ 0.134 µM)
MIC (Candida albicans [1]): < 0.125 µg/mL
MIC (Candida parapsilosis): 0.25 µg/mL (≈ 0.535 µM)
MIC (Trichophyton rubrum): < 0.125 µg/mL
MIC (Cryptococcus neoformans): 8 µg/mL (≈ 17.1 µM)
MIC (Aspergillus fumigatus): 64 µg/mL (≈ 137 µM)
MIC (Candida albicans [2]): 0.0039 µg/mL (≈ 0.00834 µM)

CC(C)N(Cc1cn(Cc2ccc(Cl)cc2Cl)nn1)CC(O)(Cn1cncn1)c1ccc(F)cc1F (stereo not drawn)
MIC (Candida tropicalis): 0.25 µg/mL (≈ 0.466 µM)
MIC (Kluyveromyces marxianus): 0.25 µg/mL (≈ 0.466 µM)
MIC (Candida albicans [1]): 4 µg/mL (≈ 7.46 µM)
MIC (Candida parapsilosis): 0.5 µg/mL (≈ 0.932 µM)
MIC (Trichophyton rubrum): 0.25 µg/mL (≈ 0.466 µM)
MIC (Cryptococcus neoformans): 8 µg/mL (≈ 14.9 µM)
MIC (Aspergillus fumigatus): > 64 µg/mL
MIC (Candida albicans [2]): 0.0156 µg/mL (≈ 0.0291 µM)

CC(C)N(Cc1cn(Cc2c(Cl)cccc2Cl)nn1)CC(O)(Cn1cncn1)c1ccc(F)cc1F (stereo not drawn)
MIC (Candida tropicalis): 0.0156 µg/mL (≈ 0.0291 µM)
MIC (Kluyveromyces marxianus): 0.0156 µg/mL (≈ 0.0291 µM)
MIC (Candida albicans [1]): 0.0039 µg/mL (≈ 0.00727 µM)
MIC (Candida parapsilosis): 0.0625 µg/mL (≈ 0.117 µM)
MIC (Trichophyton rubrum): 0.0156 µg/mL (≈ 0.0291 µM)
MIC (Cryptococcus neoformans): 0.0625 µg/mL (≈ 0.117 µM)
MIC (Aspergillus fumigatus): > 64 µg/mL
MIC (Candida albicans [2]): < 0.125 µg/mL

CC(C)N(Cc1cn(Cc2ccc(C(C)(C)C)cc2)nn1)CC(O)(Cn1cncn1)c1ccc(F)cc1F (stereo not drawn)
MIC (Candida tropicalis): 2 µg/mL (≈ 3.82 µM)
MIC (Kluyveromyces marxianus): 0.25 µg/mL (≈ 0.477 µM)
MIC (Candida albicans [1]): < 0.125 µg/mL
MIC (Candida parapsilosis): 1 µg/mL (≈ 1.91 µM)
MIC (Trichophyton rubrum): 1 µg/mL (≈ 1.91 µM)
MIC (Cryptococcus neoformans): 32 µg/mL (≈ 61.1 µM)
MIC (Aspergillus fumigatus): > 64 µg/mL
MIC (Candida albicans [2]): 0.25 µg/mL (≈ 0.477 µM)

CC(C)N(Cc1cn(C2CCCCC2)nn1)CC(O)(Cn1cncn1)c1ccc(F)cc1F (stereo not drawn)
MIC (Candida tropicalis): 0.5 µg/mL (≈ 1.09 µM)
MIC (Kluyveromyces marxianus): 0.25 µg/mL (≈ 0.544 µM)
MIC (Candida albicans [1]): < 0.125 µg/mL
MIC (Candida parapsilosis): 2 µg/mL (≈ 4.35 µM)
MIC (Trichophyton rubrum): 1 µg/mL (≈ 2.18 µM)
MIC (Cryptococcus neoformans): 16 µg/mL (≈ 34.8 µM)
MIC (Aspergillus fumigatus): > 64 µg/mL
MIC (Candida albicans [2]): 0.0625 µg/mL (≈ 0.136 µM)

OC(CN(Cc1cn(Cc2ccccc2F)nn1)C1CC1)(Cn1cncn1)c1ccc(F)cc1F (stereo not drawn)
MIC (Candida tropicalis): 0.5 µg/mL (≈ 1.03 µM)
MIC (Kluyveromyces marxianus): 0.0156 µg/mL (≈ 0.0323 µM)
MIC (Candida albicans [1]): 0.5 µg/mL (≈ 1.03 µM)
MIC (Candida parapsilosis): 1 µg/mL (≈ 2.07 µM)
MIC (Trichophyton rubrum): 0.25 µg/mL (≈ 0.517 µM)
MIC (Cryptococcus neoformans): 8 µg/mL (≈ 16.5 µM)
MIC (Aspergillus fumigatus): > 64 µg/mL
MIC (Candida albicans [2]): 0.0625 µg/mL (≈ 0.129 µM)

OC(CN(Cc1cn(Cc2cccc(F)c2)nn1)C1CC1)(Cn1cncn1)c1ccc(F)cc1F (stereo not drawn)
MIC (Candida tropicalis): < 0.125 µg/mL
MIC (Kluyveromyces marxianus): 0.0156 µg/mL (≈ 0.0323 µM)
MIC (Candida albicans [1]): < 0.125 µg/mL
MIC (Candida parapsilosis): < 0.125 µg/mL
MIC (Trichophyton rubrum): < 0.125 µg/mL
MIC (Cryptococcus neoformans): > 64 µg/mL
MIC (Aspergillus fumigatus): 64 µg/mL (≈ 132 µM)
MIC (Candida albicans [2]): 0.0625 µg/mL (≈ 0.129 µM)

OC(CN(Cc1cn(Cc2ccc(F)cc2)nn1)C1CC1)(Cn1cncn1)c1ccc(F)cc1F (stereo not drawn)
MIC (Candida tropicalis): 1 µg/mL (≈ 2.07 µM)
MIC (Kluyveromyces marxianus): 0.0625 µg/mL (≈ 0.129 µM)
MIC (Candida albicans [1]): 1 µg/mL (≈ 2.07 µM)
MIC (Candida parapsilosis): 4 µg/mL (≈ 8.27 µM)
MIC (Trichophyton rubrum): 2 µg/mL (≈ 4.14 µM)
MIC (Cryptococcus neoformans): 16 µg/mL (≈ 33.1 µM)
MIC (Aspergillus fumigatus): > 64 µg/mL
MIC (Candida albicans [2]): 0.25 µg/mL (≈ 0.517 µM)

OC(CN(Cc1cn(Cc2ccccc2Cl)nn1)C1CC1)(Cn1cncn1)c1ccc(F)cc1F (stereo not drawn)
MIC (Candida tropicalis): < 0.125 µg/mL
MIC (Kluyveromyces marxianus): 0.0156 µg/mL (≈ 0.0312 µM)
MIC (Candida albicans [1]): < 0.125 µg/mL
MIC (Candida parapsilosis): 0.25 µg/mL (≈ 0.5 µM)
MIC (Trichophyton rubrum): < 0.125 µg/mL
MIC (Cryptococcus neoformans): 4 µg/mL (≈ 8 µM)
MIC (Aspergillus fumigatus): > 64 µg/mL
MIC (Candida albicans [2]): 0.0625 µg/mL (≈ 0.125 µM)
